Assay results published in ChEMBL document CHEMBL3792364, “Identification and biological activity of 6-alkyl-substituted 3-methyl-pyridine-2-carbonyl amino dimethyl-benzoic acid EP4 antagonists” (Bioorg Med Chem Lett, 2016).
Values after ≈ are worked out from the molar mass of the structure shown. Active and inactive are the calls of the source. The calls are words filed in the database; no cut-off is given here.

What was measured:
Rattus norvegicus [1] = experiment: Antiinflammatory activity in rat MIA model assessed as inhibition of differential weight bearing at 5 mg/kg, po measured 30 mins post dose by incapacitance test; type: functional, organism-based
Summary of the method: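 MIA 0.3 mg in 50 µL saline injected into right knee and saline into left knee of rats on day 0. Day 12: randomized, single oral dose in 10% acacia in water plus 0.05% antifoam at 0.3–10 mg/kg, with diclofenac 5 mg/kg. Hind-limb weight distribution measured by incapacitance tester 30 min post dose. n = 5/group, Dunnett's test versus vehicle.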

Rattus norvegicus [2] = experiment: Antiinflammatory activity in rat adjuvant induced arthritis model assessed as suppression of Mycobacterium tuberculosis H37 RA induced paw swelling at 10 mg/kg measured from day 11 to 15 relative to vehicle control; type: functional, organism-based
Summary of the method: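 Rat adjuvant-induced arthritis: paw widths measured, then 0.25 mg adjuvant (Mycobacterium tuberculosis H37 RA) in 100 µl mineral oil given intradermally at tail base (day 0). On day 11, width of both paws was re-measured as percent change from day 0, and rats were randomized on this and body weight before dosing. Rats were euthanized day 15 without further dosing and paw width measured.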

[3] = biological target: T1, Prostaglandin E2 receptor EP4 subtype (Homo sapiens, UniProt P35408); experiment: Antagonist activity against EP4 in human whole blood assessed as reversal of PGE2-mediated suppression of LPS-induced TNF-alpha production preincubated for 30 mins followed by LPS stimulation measured after 20 to 24 hrs by enzyme immunoassay; type: tissue-based
T1 sequence (P35408 whole entry): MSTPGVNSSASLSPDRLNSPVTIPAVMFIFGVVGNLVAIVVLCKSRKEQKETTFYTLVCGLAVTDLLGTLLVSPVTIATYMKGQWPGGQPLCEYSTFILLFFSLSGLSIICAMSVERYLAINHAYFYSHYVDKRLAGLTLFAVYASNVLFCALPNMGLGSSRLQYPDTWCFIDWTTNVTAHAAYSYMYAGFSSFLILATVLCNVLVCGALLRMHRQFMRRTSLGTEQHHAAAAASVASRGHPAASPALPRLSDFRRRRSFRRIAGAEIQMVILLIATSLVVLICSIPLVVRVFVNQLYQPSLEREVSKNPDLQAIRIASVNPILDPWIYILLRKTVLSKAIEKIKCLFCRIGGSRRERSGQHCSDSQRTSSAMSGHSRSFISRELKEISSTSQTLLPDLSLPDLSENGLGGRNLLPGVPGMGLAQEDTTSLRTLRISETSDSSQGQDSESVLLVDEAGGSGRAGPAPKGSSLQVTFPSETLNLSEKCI
Summary of the method: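 Pooled blood from donors free of NSAIDs or celecoxib for 48 h and of glucocorticoids for 2 weeks. Blood pretreated 30 min at 37 °C, 5% CO2 with compound in DMSO (7-point curve, triplicate). LPS […] ± 10 nM PGE2 (final) added, then incubated 20–24 h. Plasma TNFα read at A450-A650. IC50 from sigmoidal nonlinear fit; geometric mean of independent runs.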

[4] = biological target: T1, Prostaglandin E2 receptor EP4 subtype; experiment: Antagonist activity against human EP4 expressed in HEK293 cells assessed as inhibition of PGE2-stimulated production of cAMP incubated for 20 mins by HTRF assay; type: functional, cell-based
[5] = Aqueous solubility of compound at pH 6 at 2 mM after 20 hrs by HPLC; type: physicochemical; settings: aqueous medium
Summary of the method: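 Samples in DMSO dried 12 h, then redissolved at pH 6 at a 2 mM target concentration. Stirred 20 h, filtered through 0.7 µm GF filter. Filtrate concentration measured by HPLC against a DMSO standard curve.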

Compound | Activity (Rattus norvegicus [1]) | Activity (Rattus norvegicus [2]) | IC50 [3] [nM] | IC50 [4] [nM] | solubility at 20 h, 2000 µM [5] [µg/mL]
O=C(O)Cc1ccccc1Nc1c(Cl)cccc1Cl | Active | Active | – | – | –
Cc1ccc(N2CCC(F)(F)CC2)nc1C(=O)Nc1c(C)cc(C(=O)O)cc1C | – | – | 1160 | 1.61 | –
Cc1ccc(N2CCC(O)CC2)nc1C(=O)Nc1c(C)ccc(C(=O)O)c1C | – | – | 1450 | 19.5 | 784 (≈ 2040 µM)
COC1CCN(c2ccc(C)c(C(=O)Nc3c(C)cc(C(=O)O)cc3C)n2)CC1 | – | – | – | 96.7 | –
Cc1ccc(N2CCCC(CO)C2)nc1C(=O)Nc1c(C)ccc(C(=O)O)c1C (stereo not given) | – | – | 2890 | 14.2 | –
